Screens from PubChem.
An excerpt weighted towards active compounds, which were near 3.5% of everything screened.
MrgX1 PAM = allosterically activates human MrgX1 receptor signaling; Q96LB2; MrgX1-HEK293, Fluo-4 calcium flux, FDSS; active compounds read high; B-score at 10 µM; 310,000 tested, 0.63% active;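 active = plate-corrected calcium response at least 3 library SD above typical, normal starting fluorescence, not activating the receptor alone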;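 note: compound read alongside a low EC10 to EC30 dose of BAM8-22 agonist; peak minus trough fluorescence over baseline measured at the second addition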
Target sequence (Q96LB2 whole entry, looked up): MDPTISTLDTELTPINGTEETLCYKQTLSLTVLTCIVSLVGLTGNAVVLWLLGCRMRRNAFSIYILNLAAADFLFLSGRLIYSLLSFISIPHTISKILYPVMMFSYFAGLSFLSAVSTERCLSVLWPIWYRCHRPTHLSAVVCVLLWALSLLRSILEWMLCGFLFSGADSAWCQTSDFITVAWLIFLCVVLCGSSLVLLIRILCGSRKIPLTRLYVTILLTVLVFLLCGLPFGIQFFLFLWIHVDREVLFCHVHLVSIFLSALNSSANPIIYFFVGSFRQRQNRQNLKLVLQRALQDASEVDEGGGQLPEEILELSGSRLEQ
MrgX1 antagonist = antagonists of human MrgX1 receptor | Q96LB2 | MRGX1-HEK293 calcium flux, Fluo-4, BAM8-22 antagonism; active compounds read low | B-score at 10 µM | 310,000 tested, 1.3% active;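 active = calcium-response B-score plate-corrected more than 3 library SD below zero, starting fluorescence within 5 deviations, no agonist response on first addition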;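 note: peak minus trough fluorescence over baseline after final BAM8-22 challenge near maximal dose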
MrgX1 ag = activates human MrgX1 receptor signaling; Q96LB2; MrgX1-HEK293 cells, Fluo-4 calcium fluorescence, agonist mode; active compounds read high; B-score at 10 µM; 310,000 tested, 0.44% active; AID 588627;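 active = calcium response B-score plate-corrected fluorescence ratio at least 3 library SD, with starting fluorescence B-score inside 5 SD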
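Test system: HEK293 cells stably expressing human MrgX1 receptor; amount: 15,000 cells per well; doses: compound delivered in addition one of three; times: overnight plating before 1 h dye loading; detection: Fluo-4 NW calcium-flux fluorescence, kinetic read; read-out basis: B-scored fluorescence response ratio; controls: positive and negative controls per plate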
RGS4 pot = potentiators or activators of RGS4. B-score at 10 µM. AID 463111. HEK293 M3R/inducible RGS4, carbachol calcium flux Fluo4; active compounds read low. 310,000 tested, 0.92% active;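 active = B-score of the integrated calcium signal more than 4 SD below the library mean, with starting fluorescence not abnormally high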;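 note: negative B-score means reduced calcium response which marks RGS4 activation or potentiation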
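System: HEK293 FlpIn-TREx cells, stable M3R, doxycycline-inducible RGS4. Timing: overnight RGS4 induction, 30 min dye load 37 °C, 20 min compound RT. Also added: carbachol, ECmax concentration. Measured by: Fluo4 fluorescence kinetic imaging of calcium. Evaluation: integrated calcium ratio converted to B score.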
RGS4 inh = human RGS4 inhibition | B-score at 10 µM | HEK293 M3R/RGS4 inducible, Fluo-4 calcium flux; active compounds read high; triggered by carbachol at its EC20 | 310,000 tested, 0.45% active | P49798;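 active = B-score, a plate-corrected calcium signal, over three deviations above library mean, with baseline fluorescence within five deviations of library mean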;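 note: RGS4 expression induced by doxycycline in cells with stable M3 receptor; B-score is computed from the integrated fluorescence ratio over baseline after carbachol; higher B-score means a larger calcium signal and so more RGS4 inhibition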
Target sequence (P49798 whole entry, looked up): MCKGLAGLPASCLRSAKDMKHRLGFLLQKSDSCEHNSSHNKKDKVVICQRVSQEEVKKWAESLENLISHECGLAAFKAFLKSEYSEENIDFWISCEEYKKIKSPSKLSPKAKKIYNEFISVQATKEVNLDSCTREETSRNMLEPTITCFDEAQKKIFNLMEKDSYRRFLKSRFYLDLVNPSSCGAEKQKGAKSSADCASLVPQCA
RGS4 inh valid = validation of RGS4 inhibitors. calcium response, % at 10 µM. HEK293 M3R/RGS4, carbachol calcium Fluo-4 fluorescence; carbachol added at its EC20; 0 = buffer wells, 100 = carbachol control. 1,700 tested, 65% active. shares compounds with RGS4 inh;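 active = duplicate-averaged calcium response above the buffer-only control mean plus 5 SD of those controls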;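 note: integrated fluorescence ratio F max minus min over baseline F0; higher response in RGS4-induced cells means RGS4 inhibition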
M3R Ca ctr = counter-screen for RGS4 inhibitors: effect in non-induced cells. shares compounds with RGS4 inh. HEK293 M3R non-induced, carbachol calcium Fluo-4; submaximal (EC20) carbachol stimulus; buffer wells 0%, carbachol control wells 100%. activity (percent), % at 10 µM. 1,900 tested, 20% active; call rule not given here;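 note: RGS4 induction absent so cells express M3R without RGS4; higher means more calcium signal and flags a non-specific hit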
RGS4 inh ctr2 = signal in non-induced cells without carbachol, RGS4 inhibitor counter-screen. calcium response (agonist-mode artifact), % at 10 µM. shares compounds with RGS4 inh. HEK293 M3R/RGS4 non-induced, Fluo-4 calcium, no carbachol; normalised: buffer wells 0%, carbachol wells 100%. 1,900 tested, 22% active;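 active = duplicate-averaged calcium rise in uninduced cells above buffer wells' mean plus 5 SD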
MrgX1 ag reconf = human MrgX1 agonism, re-confirmation screen; activation, % at 10 µM; AID 602412; 600 tested, 78% active; MrgX1-HEK293, Fluo-4 calcium fluorescence, FDSS; shares compounds with MrgX1 ag;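 active = calcium signal rise, corrected for plate position, at least 3 library SD high, with starting brightness within 5 such deviations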
MrgX1 ant reconf = human MrgX1 receptor antagonism, re-confirmation screen; 2,300 tested, 19% active; AID 602420; shares compounds with MrgX1 antagonist; remaining BAM8-22 calcium response % of control (active compounds read low), % at 10 µM; MrgX1-HEK293, BAM8-22 calcium flux, Fluo-4; active compounds read low;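 active = remaining agonist calcium response no higher than 100% minus 3 SD of agonist-only control wells, with starting fluorescence near control levels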;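 note: agonist BAM8-22 given at a near maximal EC90 to ECmax level; peak minus minimum fluorescence divided by baseline after agonist addition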
HEK293 Ca flux = MrgX1 antagonist counter-screen hit in parental HEK293 cells; shares compounds with MrgX1 antagonist; Fluo-4 calcium fluorescence, FDSS; fluorescence ratio F(max-min)/F0 at 10 µM; 4,000 tested, 2% active; AID 624111;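 active = duplicate-averaged calcium fluorescence ratio at least three times the standard deviation of buffer wells, a nonspecific response in parental cells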
HEK293 Ca counter = counter-screen for MrgX1 allosteric activators: effect in parental HEK293 cells. shares compounds with MrgX1 antagonist. 4,000 tested, 0.4% active. parental HEK293 calcium flux, Fluo-4 fluorescence ratio; active compounds read high. fluorescence ratio F(max-min)/F0 at 10 µM;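 active = calcium fluorescence ratio, averaged over duplicates, at least 3 SD of the buffer-well ratio, meaning a nonspecific response in receptor-free cells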;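 note: untransfected parental HEK293 lacking MrgX1 used as counterscreen for MrgX1 allosteric activators; fluorescence change taken during the second addition on a kinetic imager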
HEK293 Ca cntr2 = activity in parental HEK293 cells lacking MrgX1 receptor; 4,000 tested, 8.7% active; shares compounds with MrgX1 antagonist; Fluo-4 calcium fluorescence (FDSS); active compounds read high; AID 624115; fluorescence ratio F(max-min)/F0 at 10 µM;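 active = calcium fluorescence ratio at least three times the spread of buffer wells, meaning a non-specific response in parental cells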
* hit, by the source's call.

What do the screens show for `COc1cccc(/C=C2/C(=O)NN(c3ccc(Br)cc3)C2=O)c1O`?
MrgX1 PAM: inactive; MrgX1 antagonist: inactive; MrgX1 ag: inactive; RGS4 pot: inactive; RGS4 inh: inactive

What do the screens show for `O=C(CSCC(=O)N1CCN(c2ccccc2)CC1)Nc1nc(-c2ccc(Cl)s2)cs1`?
MrgX1 PAM: inactive; MrgX1 antagonist: inactive; MrgX1 ag: inactive; RGS4 pot: inactive; RGS4 inh: inactive; RGS4 inh valid: inactive; M3R Ca ctr: inactive; RGS4 inh ctr2: inactive

What do the screens show for `CCOC(=O)[C@@H]1[C@H]2COc3ccccc3[C@@H]2N2C(=O)N(c3cccc(C)c3)C(=O)[C@]12C`?
MrgX1 PAM: inactive; MrgX1 antagonist: -5.8*; MrgX1 ag: inactive; RGS4 pot: inactive; RGS4 inh: inactive; RGS4 inh valid: inactive; M3R Ca ctr: inactive; RGS4 inh ctr2: inactive; MrgX1 ant reconf: inactive; HEK293 Ca flux: inactive; HEK293 Ca counter: inactive; HEK293 Ca cntr2: inactive

How did CCOC(=O)Cc1csc(NC(=O)c2ccc(Cl)s2)n1 do in these assays?
MrgX1 PAM: inactive; MrgX1 antagonist: inactive; MrgX1 ag: 31*; RGS4 pot: inactive; RGS4 inh: inactive; MrgX1 ag reconf: 112%*; HEK293 Ca flux: inactive; HEK293 Ca counter: inactive; HEK293 Ca cntr2: inactive

Results for COc1ccccc1CC(NC(C)=O)C(=O)NC1CCN(S(=O)(=O)c2ccc(NC(C)=O)cc2)CC1 (stereo not drawn) ?
MrgX1 PAM: inactive; MrgX1 antagonist: inactive; MrgX1 ag: inactive; RGS4 pot: inactive; RGS4 inh: inactive; RGS4 inh valid: inactive; M3R Ca ctr: inactive; RGS4 inh ctr2: inactive

How did Cc1ccc(C)c(N/C(N)=N/c2nc(C)cc(C)n2)c1 do in these assays?
MrgX1 PAM: inactive; MrgX1 antagonist: inactive; MrgX1 ag: 59*; RGS4 pot: inactive; RGS4 inh: inactive; MrgX1 ag reconf: 385%*; HEK293 Ca flux: inactive; HEK293 Ca counter: inactive; HEK293 Ca cntr2: 85*

What do the screens show for `COc1ccc(S(=O)(=O)N2CCCOC2CNC(=O)C(=O)NC2CCCC2)cc1` (stereo not drawn)?
MrgX1 PAM: inactive; MrgX1 antagonist: inactive; MrgX1 ag: inactive; RGS4 pot: inactive; RGS4 inh: inactive; RGS4 inh valid: inactive; M3R Ca ctr: inactive; RGS4 inh ctr2: inactive

What do the screens show for `COc1ccc(Nc2nc(NC(C)(C)C)nc(N3CCCC3)n2)c(OC)c1`?
MrgX1 PAM: inactive; MrgX1 antagonist: inactive; MrgX1 ag: inactive; RGS4 pot: inactive; RGS4 inh: inactive; RGS4 inh valid: inactive; M3R Ca ctr: inactive; RGS4 inh ctr2: inactive

Results for CCCOc1ccc(N2CC(C(=O)NCCc3ccc(OC)c(OC)c3)CC2=O)cc1 (stereo not drawn) ?
MrgX1 PAM: inactive; MrgX1 antagonist: inactive; MrgX1 ag: inactive; RGS4 pot: inactive; RGS4 inh: inactive
